The test system of one data set is Rattus norvegicus. In words: In vivo antithrombotic activity was determined in rats. It counts as functional. Summed up: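 Stasis plus hypercoagulability venous thrombosis in male Sprague-Dawley rats (250-300 g) under pentobarbitone (30 mg/kg ip). Compounds given iv (penile vein) 5 min before human tissue factor (1 ng/kg iv over 30 s). Vena cava ligated 10 s later for 20 min; thrombus dried and weighed. ED50 = 50% thrombus weight reduction; mean with 95% CI, n = 6.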

In another data set the target is Prothrombin (Homo sapiens, UniProt P00734). In words: Inhibition of Thrombin generation was determined. The class given is functional. The method in brief: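 Thrombin generation in human defibrinated platelet-poor citrated plasma at 37 °C. Cuvette held rabbit brain thromboplastin (amount giving 90 s Quick time), S-2222 (1.6 mM stock), compound in Tris-HCl pH 7.35, and CaCl2 (0.25 M stock). Plasma addition started the reaction; A405 followed 20 min. IC50 from area under curve by four-parameter logistic fit; mean with 95% CI, n = 3.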

For data set [1], the target named is Coagulation factor X (Homo sapiens) (UniProt P00742). Briefly: Inhibition of blood coagulation factor Xa was determined by AT III. The method in brief:
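Amidolytic assay in buffer: factor Xa (7.5 nkat/mL) incubated 2 min at 37 °C with AT III (0.5 unit/mL) and oligosaccharide at various concentrations in 20 mM Tris/maleate pH 7.4, 150 mM NaCl. Residual Xa measured with S-2222 (1 mM stock); stopped after 2 min with acetic acid, A405 read. Activity versus calibrated standard; mean ± SEM, n = 3.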

Data set [2] is described as follows: Elimination half life was determined. The class given is ADME. Summed up: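 Rats with jugular catheter (pentobarbitone anesthesia), recovered overnight, received 100 nmol/kg iv bolus. Citrated blood collected; plasma levels measured by anti-factor Xa activity using each compound as its own reference. Half-life from slope of terminal phase; mean ± SEM, n = 4.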

The target of the next data set is Antithrombin-III (Homo sapiens, UniProt P01008). In words: Dissociation constant for Antithrombin-III. The method in brief:
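Intrinsic protein fluorescence titration at 37 °C with stirring; oligosaccharides added to Tris-HCl 0.01 M pH 7.0, 0.15 M NaCl containing 5–60 nM human AT III (purified). Complex concentrations calculated assuming 1:1 stoichiometry; KD from Scatchard analysis. Mean ± SEM, n = 3.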

By ED50 is commonly meant the dose at which the effect has come halfway, by size or by number of responders. As usually defined, the IC50 is the concentration at which inhibition is half-maximal. Usually half-life stands for the time needed for the level to fall by half in the phase considered. A lower half-life goes with rapid decline. The term Kd denotes the concentration at which binding is half-saturated.

Chain of Antithrombin-III (P01008 whole entry): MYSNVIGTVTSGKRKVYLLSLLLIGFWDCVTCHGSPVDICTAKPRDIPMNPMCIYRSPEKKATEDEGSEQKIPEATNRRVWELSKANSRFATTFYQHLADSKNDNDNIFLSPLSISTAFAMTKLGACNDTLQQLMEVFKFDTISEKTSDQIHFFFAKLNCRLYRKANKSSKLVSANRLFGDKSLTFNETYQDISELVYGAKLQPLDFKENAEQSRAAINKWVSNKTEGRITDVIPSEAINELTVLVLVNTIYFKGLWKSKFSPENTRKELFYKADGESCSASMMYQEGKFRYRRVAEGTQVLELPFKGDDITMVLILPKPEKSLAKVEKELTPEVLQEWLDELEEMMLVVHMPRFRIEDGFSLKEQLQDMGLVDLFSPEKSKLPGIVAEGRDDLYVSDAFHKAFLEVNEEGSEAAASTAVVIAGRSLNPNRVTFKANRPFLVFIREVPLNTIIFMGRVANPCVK
Chain of Coagulation factor X (Homo sapiens) (P00742 41-179 limits assumed): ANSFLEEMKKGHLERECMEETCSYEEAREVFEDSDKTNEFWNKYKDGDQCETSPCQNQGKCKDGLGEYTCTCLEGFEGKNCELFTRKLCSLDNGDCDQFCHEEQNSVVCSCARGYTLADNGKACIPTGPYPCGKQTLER
Chain of Coagulation factor X (Homo sapiens) (P00742 235-488 limits assumed): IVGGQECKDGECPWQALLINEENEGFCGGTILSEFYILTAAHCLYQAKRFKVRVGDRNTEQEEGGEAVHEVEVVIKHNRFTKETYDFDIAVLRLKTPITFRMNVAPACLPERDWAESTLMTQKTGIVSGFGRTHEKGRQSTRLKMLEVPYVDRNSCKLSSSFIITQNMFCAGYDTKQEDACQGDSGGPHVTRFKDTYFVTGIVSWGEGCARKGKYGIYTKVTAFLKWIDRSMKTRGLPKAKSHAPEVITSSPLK

With `O=C([O-])C1O[C@@H](O[C@H]2C(O)C(NS(=O)(=O)[O-])[C@@H](O)O[C@H]2COS(=O)(=O)[O-])C(NS(=O)(=O)[O-])[C@@H](O)[C@@H]1O[C@@H]1OC(COS(=O)(=O)[O-])[C@@H](O[C@@H]2O[C@@H](C(=O)[O-])[C@@H](O[C@H]3O[C@@H](COS(=O)(=O)[O-])[C@@H](O)C(O)C3NS(=O)(=O)[O-])C(O)C2O)[C@H](OS(=O)(=O)[O-])C1OS(=O)(=O)[O-].[Na+].[Na+].[Na+].[Na+].[Na+].[Na+].[Na+].[Na+].[Na+].[Na+]` (stereo not given in full), the ED50 with Rattus norvegicus was found to be 0.081 mg/kg. Also, half-maximal inhibition against Prothrombin (IC50) required 130 nM. The Activity in data set [1] was found to be 850 U/mg. The half-life in data set [2] is 42 min. Further, the Kd on Antithrombin-III was 58 nM.

The values above are taken from ChEMBL document CHEMBL1130037, “Synthesis and pharmacological properties of a close analogue of an antithrombotic pentasaccharide (SR 90107A/ORG 31540)” (J Med Chem, 1997).
